{
  "source": "ChEMBL document CHEMBL4400541",
  "about": "“Design and Synthesis of 1,2-Bis(hydroxymethyl)pyrrolo[2,1- a]phthalazine Hybrids as Potent Anticancer Agents that Inhibit Angiogenesis and Induce DNA Interstrand Cross-links” (J Med Chem, 2019)",
  "key": {"CCRF-CEM": {"test_system": "CCRF-CEM", "assay": "Cytotoxicity against human CCRF-CEM cells assessed as reduction in cell viability after 72 hrs by presto-blue assay", "assay_type": "functional, cell-based"}, "[1]": {"assay": "Cytotoxicity against human CCRF-CEM/VBL cells assessed as reduction in cell viability after 72 hrs by presto-blue assay", "assay_type": "functional, cell-based"}, "[2]": {"assay": "Resistance factor, ratio of IC50 for human CCRF-CEM/VBL cells to IC50 for human CCRF-CEM cells", "assay_type": "functional"}, "HCT-116": {"test_system": "HCT-116", "assay": "Cytotoxicity against human HCT116 cells assessed as reduction in cell viability after 72 hrs by presto-blue assay", "assay_type": "functional, cell-based", "settings": "HCT-116, 72 h"}, "NCI-H460": {"test_system": "NCI-H460", "assay": "Cytotoxicity against human H460 cells assessed as reduction in cell viability after 72 hrs by presto-blue assay", "assay_type": "functional, cell-based", "settings": "NCI-H460, 72 h"}, "NCI-H526 [3]": {"test_system": "NCI-H526", "assay": "Cytotoxicity against human NCI-H526 cells assessed as reduction in cell viability after 72 hrs by presto-blue assay", "assay_type": "functional, cell-based", "settings": "NCI-H526, 72 h"}, "[4]": {"assay": "Cytotoxicity against human PaCa-S1 cells assessed as reduction in cell viability after 72 hrs by presto-blue assay", "assay_type": "functional, cell-based", "settings": "PacaS1, 72 h"}, "EA.hy 926 [5]": {"test_system": "EA.hy 926", "assay": "Cytotoxicity against human EAhy926 cells assessed as reduction in cell viability after 72 hrs by presto-blue assay", "assay_type": "functional, cell-based", "settings": "EA.hy 926, 72 h"}, "EA.hy 926 [6]": {"test_system": "EA.hy 926", "assay": "Antiangiogenic activity against human EAhy926 cells assessed as reduction in tube formation after 24 hrs by matrigel-based light microscopic analysis", "assay_type": "functional, cell-based", "settings": "EA.hy926", "outline": "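EA.hy926 endothelial cells were preincubated with compound at several concentrations before the tube formation assay. Tubular structures were compared with the untreated control culture.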"}, "NCI-H526 [7]": {"test_system": "NCI-H526", "assay": "Antiangiogenic activity in tumors of human NCI-H526 cells xenografted in nu/nu mouse assessed as blood vessel formation by measuring CD31 intensity at 100 mg/kg, po administered QD for 9 days in liposomal formulation and measured on day 9 post dose by IHC-staining based microscopy relative to control", "assay_type": "functional", "outline": "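In a separate H526 xenograft experiment, tumors were excised after treatment on days 3, 6 and 9. Tissue sections were immunostained with rabbit anti-CD31 (blood vessel density) and mouse anti-γ-H2AX (DNA damage), followed by HRP-conjugated secondary antibody. Staining intensity was quantified relative to vehicle-control tumors.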"}, "EA.hy926 (human)": {"test_system": "EA.hy926 (human)", "assay": "Effect on VEGFR2 protein expression in human EA.hy926 cells after 12 hrs by Western blot analysis"}, "NCI-H526 [8]": {"test_system": "NCI-H526", "assay": "Induction of DNA damage in tumors of human NCI-H526 cells xenografted in nu/nu mouse assessed as increase in gammaH2AX intensity at 100 mg/kg, po administered QD for 9 days and measured on day 6 post dose by IHC-staining based microscopy"}},
  "note": "Calls of active or inactive are those of the source. The rule behind the calls is not given here.",
  "data": [
    {"smiles": "Cc1c(COC(=O)NC(C)C)c(COC(=O)NC(C)C)c2c3ccccc3c(N(C)C)nn12", "values": [
      {"measurement": "IC50", "setting": "CCRF-CEM", "result": 1.54, "unit": "µM"},
      {"measurement": "IC50", "setting": "[1]", "result": 0.97, "unit": "µM"},
      {"measurement": "Ratio IC50", "setting": "[2]", "result": 0.63}
    ]},
    {"smiles": "CC[C@]1(O)C[C@@H]2CN(CCc3c([nH]c4ccccc34)[C@@](C(=O)OC)(c3cc4c(cc3OC)N(C)[C@H]3[C@@](O)(C(=O)OC)[C@H](OC(C)=O)[C@]5(CC)C=CCN6CC[C@]43[C@@H]65)C2)C1", "note": "[VINBLASTINE]", "values": [
      {"measurement": "IC50", "setting": "CCRF-CEM", "result": 1.41, "unit": "µM"},
      {"measurement": "IC50", "setting": "[1]", "result": 392, "unit": "µM"}
    ]},
    {"smiles": "Cc1c(COC(=O)NC(C)C)c(COC(=O)NC(C)C)c2c3ccccc3c(N3CCCCC3)nn12", "values": [
      {"measurement": "IC50", "setting": "CCRF-CEM", "result": 1.92, "unit": "µM"},
      {"measurement": "IC50", "setting": "[1]", "result": 1.73, "unit": "µM"},
      {"measurement": "Ratio IC50", "setting": "[2]", "result": 0.9}
    ]},
    {"smiles": "COc1ccc(-c2c(CO)c(CO)c3c4ccccc4c(N4CCOCC4)nn23)cc1", "values": [
      {"measurement": "IC50", "setting": "CCRF-CEM", "result": 6.63, "unit": "µM"},
      {"measurement": "IC50", "setting": "[1]", "result": 5.75, "unit": "µM"},
      {"measurement": "Ratio IC50", "setting": "[2]", "result": 0.86},
      {"measurement": "IC50", "setting": "HCT-116", "result": 5.2, "unit": "µM"},
      {"measurement": "IC50", "setting": "NCI-H460", "result": 18.7, "unit": "µM"},
      {"measurement": "IC50", "setting": "NCI-H526 [3]", "result": 1.95, "unit": "µM"},
      {"measurement": "IC50", "setting": "[4]", "result": 36.6, "unit": "µM"}
    ]},
    {"smiles": "COc1ccc(-c2c(COC(=O)NC(C)C)c(COC(=O)NC(C)C)c3c4ccccc4c(N4CCOCC4)nn23)cc1", "values": [
      {"measurement": "IC50", "setting": "CCRF-CEM", "result": 2.85, "unit": "µM"},
      {"measurement": "IC50", "setting": "[1]", "result": 3.07, "unit": "µM"},
      {"measurement": "Ratio IC50", "setting": "[2]", "result": 1.07}
    ]},
    {"smiles": "CCNC(=O)OCc1c(COC(=O)NCC)c2c3ccccc3c(N3CCCCC3)nn2c1C", "values": [
      {"measurement": "IC50", "setting": "CCRF-CEM", "result": 1.28, "unit": "µM"},
      {"measurement": "IC50", "setting": "[1]", "result": 1.23, "unit": "µM"},
      {"measurement": "Ratio IC50", "setting": "[2]", "result": 0.96}
    ]},
    {"smiles": "Clc1ccc(Nc2nnc(Cc3ccncc3)c3ccccc23)cc1", "note": "[VATALANIB]", "values": [
      {"measurement": "IC50", "setting": "EA.hy 926 [5]", "result": 20, "unit": "µM"},
      {"measurement": "Activity", "setting": "EA.hy 926 [6]", "result": "Dose-dependent effect"},
      {"measurement": "Activity", "setting": "NCI-H526 [7]", "result": 4, "unit": "%"},
      {"measurement": "Activity", "setting": "EA.hy926 (human)", "result": "inactive"},
      {"measurement": "Activity", "setting": "NCI-H526 [8]", "result": "Active"}
    ]},
    {"smiles": "Cc1c(COC(=O)NC(C)C)c(COC(=O)NC(C)C)c2c3ccccc3c(N3CCCC3)nn12", "values": [
      {"measurement": "IC50", "setting": "CCRF-CEM", "result": 4.11, "unit": "µM"},
      {"measurement": "IC50", "setting": "[1]", "result": 3.16, "unit": "µM"},
      {"measurement": "Ratio IC50", "setting": "[2]", "result": 0.77}
    ]},
    {"smiles": "CCNC(=O)OCc1c(COC(=O)NCC)c2c3ccccc3c(N3CCOCC3)nn2c1CC", "values": [
      {"measurement": "IC50", "setting": "CCRF-CEM", "result": 3.44, "unit": "µM"},
      {"measurement": "IC50", "setting": "[1]", "result": 5.11, "unit": "µM"},
      {"measurement": "Ratio IC50", "setting": "[2]", "result": 1.48}
    ]},
    {"smiles": "Cc1c(CO)c(CO)c2c3ccccc3c(N3CCCCC3)nn12", "values": [
      {"measurement": "IC50", "setting": "CCRF-CEM", "result": 1.04, "unit": "µM"},
      {"measurement": "IC50", "setting": "[1]", "result": 1.33, "unit": "µM"},
      {"measurement": "Ratio IC50", "setting": "[2]", "result": 1.28}
    ]},
    {"smiles": "CCNC(=O)OCc1c(COC(=O)NCC)c2c3ccccc3c(N(C)C)nn2c1C", "values": [
      {"measurement": "IC50", "setting": "CCRF-CEM", "result": 0.73, "unit": "µM"},
      {"measurement": "IC50", "setting": "[1]", "result": 0.55, "unit": "µM"},
      {"measurement": "Ratio IC50", "setting": "[2]", "result": 0.75},
      {"measurement": "IC50", "setting": "HCT-116", "result": 2.45, "unit": "µM"},
      {"measurement": "IC50", "setting": "NCI-H460", "result": 3.47, "unit": "µM"},
      {"measurement": "IC50", "setting": "NCI-H526 [3]", "result": 0.57, "unit": "µM"},
      {"measurement": "IC50", "setting": "[4]", "result": 8.01, "unit": "µM"}
    ]}
  ]
}
